Assay [1] deals with T1, Adenosine receptor A2b (Homo sapiens, UniProt P29275).
T1 sequence (P29275 whole entry): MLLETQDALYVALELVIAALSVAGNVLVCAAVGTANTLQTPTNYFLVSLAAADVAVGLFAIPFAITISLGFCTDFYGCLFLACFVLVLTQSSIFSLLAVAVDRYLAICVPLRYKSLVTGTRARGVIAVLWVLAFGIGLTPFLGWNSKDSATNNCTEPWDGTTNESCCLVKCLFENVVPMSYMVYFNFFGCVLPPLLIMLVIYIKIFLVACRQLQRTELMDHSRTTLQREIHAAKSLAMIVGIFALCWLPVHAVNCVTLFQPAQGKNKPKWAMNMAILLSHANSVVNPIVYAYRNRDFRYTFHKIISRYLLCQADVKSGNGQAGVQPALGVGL
Kind of assay: Displacement of [3H]DPCPX from Adenosine A2b receptor expressed in CHO cells. The assay is classed as cell-based. On the technique in general: Loss of bound radioactivity is the signal in a displacement assay; it reports binding, not function.

Assay [2] deals with T2, Adenosine receptor A2a (Homo sapiens, UniProt P29274). The experiment in a line: Displacement of [3H]-SCH- 58261 from human adenosine A2A receptor expressed in CHO cells. The assay is classed as cell-based.
For assay [3], the target named is T3, Adenosine receptor A1 (Homo sapiens, UniProt P30542).
T3 sequence (P30542 whole entry): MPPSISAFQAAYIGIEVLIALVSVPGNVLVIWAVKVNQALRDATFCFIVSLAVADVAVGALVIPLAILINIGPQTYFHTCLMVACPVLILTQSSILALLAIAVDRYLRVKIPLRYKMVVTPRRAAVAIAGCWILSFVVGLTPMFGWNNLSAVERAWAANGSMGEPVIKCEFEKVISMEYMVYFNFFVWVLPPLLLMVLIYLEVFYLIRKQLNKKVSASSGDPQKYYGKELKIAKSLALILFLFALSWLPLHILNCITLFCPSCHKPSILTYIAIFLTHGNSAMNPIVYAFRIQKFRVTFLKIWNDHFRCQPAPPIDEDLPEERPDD
Kind of assay: Displacement of [3H]DPCPX from human adenosine A1 receptor expressed in CHO cells; range 2894-3460. The assay is classed as cell-based.

For assay [4], the target named is T4, Adenosine receptor A3 (Homo sapiens, UniProt P0DMS8).
T4 sequence (P0DMS8 whole entry): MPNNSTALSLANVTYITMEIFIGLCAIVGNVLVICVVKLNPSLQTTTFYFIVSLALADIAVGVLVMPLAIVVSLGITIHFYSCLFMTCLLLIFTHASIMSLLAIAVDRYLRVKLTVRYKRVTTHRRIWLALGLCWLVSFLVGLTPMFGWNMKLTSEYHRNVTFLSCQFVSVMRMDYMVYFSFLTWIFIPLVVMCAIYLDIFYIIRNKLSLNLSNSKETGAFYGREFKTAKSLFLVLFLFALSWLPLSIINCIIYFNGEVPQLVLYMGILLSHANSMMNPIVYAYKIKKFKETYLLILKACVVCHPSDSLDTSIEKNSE
Kind of assay: Displacement of [3H]MRE3008-F20 from human adenosine A3 receptor expressed in CHO cells; range 34-76. The assay is classed as cell-based.

Assay [5] concerns the target Adenosine receptors; A1 & A3 (Homo sapiens) (UniProt P30542+P0DMS8). Kind of assay: Ratio of binding affinity of human A1 receptor to that of human A3 receptor. Type of assay: protein assay. A digest of the protocol:
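Ki ratio from displacement in CHO membranes, 6–8 concentrations, n=3-6, filtration counting. A1: 1 nM [3H]DPCPX, 50 μg protein, 120 min at 25 °C, nonspecific with 10 μM CHA. A3: 1 nM [3H]MRE3008-F20, 50 μg protein, Tris/10 mM MgCl2 pH 7.4, 120 min at 4 °C, nonspecific with 1 μM MRE3008-F20.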

For assay [6], the target named is Adenosine receptors; A2b & A3 (Homo sapiens) (UniProt P29275+P0DMS8). The experiment in a line: Ratio of binding affinity of human A2B receptor to that of human A3 receptor. The assay is classed as protein assay. The gist of the method: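 Ki ratio, n=3-6, 6–8 concentrations. A2B in HEK-293 membranes (20 μg): 40 nM [3H]DPCPX, 50 mM Tris HCl, 10 mM MgCl2, 1 mM EDTA, 0.1 mM benzamidine pH 7.4, 2 IU/mL adenosine deaminase, 60 min at 25 °C, nonspecific with 100 μM NECA. A3 in CHO membranes (50 μg): 1 nM [3H]MRE3008-F20, 120 min at 4 °C.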

Assay [7] concerns the target T5, Adenosine receptor A3 (Homo sapiens) (UniProt P0DMS8).
T5 sequence (whole entry): T4 sequence (P0DMS8 whole entry)
The experiment in a line: Percentage of blockade by 1 uM of the inhibition by 100 nM IB-MECA-inhibited cAMP accumulation in CHO cells expressing human adenosine A3 receptor. The assay is classed as functional, cell-based. A digest of the protocol: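 CHO cells stably expressing human A3 receptor; membranes in 50 mM Tris HCl, 10 mM MgCl2, 1 mM EDTA pH 7.4 with 5 μM GTP, 0.5 mM […] and 2.0 IU/mL adenosine deaminase. Preincubated 10 min at 37 °C, then IB-MECA (100 nM) and/or antagonist with 1 mM ATP and 10 μM forskolin for 10 min. Boiled 2 min. cAMP read by [3H]cAMP competition with adrenal binding protein.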

The target of assay [8] is T2, Adenosine receptor A2a. Kind of assay: Displacement of [3H]-SCH- 58261 from human adenosine A2A receptor expressed in CHO cells; range 1.4-2.1. Type of assay: cell-based. The gist of the method: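 CHO membranes expressing human A2A receptor (50 μg protein) in 50 mM Tris HCl, 10 mM MgCl2, pH 7.4, competed against [3H]SCH 58261. At least 6–8 test concentrations were used, with 60 min incubation at 25 °C. Nonspecific binding defined by 50 μM NECA; n=3-6.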

Assay [9] deals with T3, Adenosine receptor A1. Kind of assay: Displacement of [3H]DPCPX from human adenosine A1 receptor expressed in CHO cells; range 11-17. The assay is classed as cell-based.
Assay [10] concerns the target T4, Adenosine receptor A3. Kind of assay: biochemical.
Assay [11] deals with T1, Adenosine receptor A2b. Kind of assay: Displacement of [3H]DPCPX from Adenosine A2b receptor expressed in HEK-293 cells; range 40-69.
The target of assay [12] is T3, Adenosine receptor A1. Kind of assay: Displacement of [3H]DPCPX from human adenosine A1 receptor expressed in CHO cells; range 327-462. The assay is classed as cell-based.
In assay [13] the target is T2, Adenosine receptor A2a. Kind of assay: Displacement of [3H]-SCH- 58261 from human adenosine A2A receptor expressed in CHO cells; range 3420-3788. The assay is classed as cell-based.
The target of assay [14] is T1, Adenosine receptor A2b. The experiment in a line: Displacement of [3H]DPCPX from Adenosine A2b receptor expressed in […]; range 1681-1961. The assay is classed as cell-based.
Assay [15] deals with T4, Adenosine receptor A3. The experiment in a line: biochemical. This is another data set of the same source.
Assay [16] deals with T1, Adenosine receptor A2b. Kind of assay: Displacement of [3H]DPCPX from Adenosine A2b receptor expressed in […]; range 183-278. Type of assay: cell-based.
The target of assay [17] is T4, Adenosine receptor A3. Kind of assay: Displacement of [3H]MRE3008-F20 from human adenosine A3 receptor expressed in CHO cells; range 51-70. Type of assay: cell-based.

Here are results for four molecules from ChEMBL document CHEMBL1133118 (J Med Chem, 2000).

The term Ki denotes the equilibrium dissociation constant of an inhibitor or competing ligand from its target. As usually defined, the inhibition is the relative decrease from the control value, in per cent. A higher inhibition goes with a response far below the control.

Some results are limits rather than exact numbers.

T2 sequence (P29274 whole entry): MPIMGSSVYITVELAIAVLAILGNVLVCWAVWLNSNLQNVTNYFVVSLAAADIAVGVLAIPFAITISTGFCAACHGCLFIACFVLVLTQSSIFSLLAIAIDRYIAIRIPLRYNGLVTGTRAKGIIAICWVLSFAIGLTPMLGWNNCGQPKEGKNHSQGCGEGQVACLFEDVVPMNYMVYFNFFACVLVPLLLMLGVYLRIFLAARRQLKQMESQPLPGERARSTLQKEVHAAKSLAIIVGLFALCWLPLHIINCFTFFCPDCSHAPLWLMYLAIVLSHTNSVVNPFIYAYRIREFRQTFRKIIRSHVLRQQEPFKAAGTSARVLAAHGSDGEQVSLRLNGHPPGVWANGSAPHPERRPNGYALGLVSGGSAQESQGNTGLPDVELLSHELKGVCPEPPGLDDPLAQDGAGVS

As for `O=C(Nc1cccc(Cl)c1)Nc1nc2nn(CCc3cccc4ccccc34)cc2c2nc(-c3ccco3)nn12`, the Ki on Adenosine receptor A2b [1] is greater than 10000 nM; at Adenosine receptor A2a [2], greater than 10000 nM; on Adenosine receptor A1 [3], 3160 nM; at Adenosine receptor A3 [4], 51 nM. For the same molecule, the figures for the Ratio in assay [5] and in [6] were 62 and greater than 196, respectively. This molecule also displayed an inhibition in assay [7] of 40%.

For `CCCCn1cc2c(nc(N)n3nc(-c4ccco4)nc23)n1`, the Ki on Adenosine receptor A2a [8] was found to be 1.6 nM; on Adenosine receptor A1 [9] it was 14 nM; on Adenosine receptor A3 [10] it was 600 nM; at Adenosine receptor A2b [11], 53 nM. Also, the figures for the Ratio in assay [5] and in assay [6] were 0.02 and 0.09, respectively. In assay [7], this molecule displayed an inhibition of 15%.

On to `O=C(Nc1cccc(Cl)c1)Nc1nc2nn(CCc3cc(Br)c(Br)cc3Br)cc2c2nc(-c3ccco3)nn12`, for which the Ki amounted to 389 nM on Adenosine receptor A1 [12], 3600 nM at Adenosine receptor A2a [13], 1820 nM at Adenosine receptor A2b [14] and 71 nM at Adenosine receptor A3 [15]. The Ratio stood at 5.5 in [5] and 26 in assay [6]. Moreover, in assay [7], the inhibition worked out at 32%.

In the case of `O=C(Nc1cccc(Cl)c1)Nc1nc2nn(CCCc3ccccc3)cc2c2nc(-c3ccco3)nn12`, the Ki on Adenosine receptor A2b [16] is 226 nM; at Adenosine receptor A3 [17] it was 60 nM. The Ratio was 25 in [5] and 3.7 in assay [6]. The molecule further came in with an inhibition in [7] of 39%.
